According to ChEMBL document CHEMBL3108739, “Activation and inhibition of thermosensitive TRP channels by voacangine, an alkaloid present in Voacanga africana, an African tree” (J Nat Prod, 2014):
pIC50: −log10 of the molar value. The source made the active and inactive calls. The rule behind the calls is not given here.

Tests used:
[1] = biological target: T1, Transient receptor potential cation channel subfamily V member 3 (Homo sapiens) (UniProt Q8NET8); assay: Agonist activity at human TRPV3 expressed in HEK293T cells assessed as intracellular Ca2+ influx at 100 uM by Fluo-4 AM staining-based fluorescence analysis; type: cell-based; settings: HEK-293T
T1 sequence (whole entry): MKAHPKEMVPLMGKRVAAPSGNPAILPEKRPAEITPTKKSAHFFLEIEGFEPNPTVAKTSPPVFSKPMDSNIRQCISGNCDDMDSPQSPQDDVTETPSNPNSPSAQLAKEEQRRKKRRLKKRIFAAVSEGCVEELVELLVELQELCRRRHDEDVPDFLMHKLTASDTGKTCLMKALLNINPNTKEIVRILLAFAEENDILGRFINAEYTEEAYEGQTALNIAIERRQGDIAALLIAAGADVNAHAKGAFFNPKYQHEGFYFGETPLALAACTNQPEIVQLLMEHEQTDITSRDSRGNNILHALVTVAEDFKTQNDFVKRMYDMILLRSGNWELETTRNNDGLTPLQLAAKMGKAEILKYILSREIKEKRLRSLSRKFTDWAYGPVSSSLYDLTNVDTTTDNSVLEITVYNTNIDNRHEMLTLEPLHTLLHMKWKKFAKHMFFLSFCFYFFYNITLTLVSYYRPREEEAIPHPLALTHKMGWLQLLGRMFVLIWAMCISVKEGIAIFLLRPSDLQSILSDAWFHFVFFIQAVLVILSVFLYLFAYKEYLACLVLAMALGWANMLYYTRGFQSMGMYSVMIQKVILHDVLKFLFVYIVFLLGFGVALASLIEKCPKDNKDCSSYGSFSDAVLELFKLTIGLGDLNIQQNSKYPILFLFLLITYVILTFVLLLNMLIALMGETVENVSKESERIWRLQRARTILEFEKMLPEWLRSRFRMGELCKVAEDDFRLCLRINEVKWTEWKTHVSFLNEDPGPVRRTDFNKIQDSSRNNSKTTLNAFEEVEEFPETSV
Method in brief: (§1)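 hTRPV3 transiently expressed in HEK293T; loading and assay at 25 °C, Fluo-4 with probenecid buffer pH 7.4. Agonist 100 and 300 μM menthol, 5 μM ruthenium red as reference; 100 μM compound alone or pretreated 3 min. Data as % of 1000 μM menthol.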

[2] = biological target: Transient receptor potential cation channel subfamily M member 8 (Mus musculus) (UniProt Q8R4D5); settings: Dorsal root ganglion, HEK T-REx, 3 to 30 uM
Sequence of Transient receptor potential cation channel subfamily M member 8 (Mus musculus) (Q8R4D5 whole entry): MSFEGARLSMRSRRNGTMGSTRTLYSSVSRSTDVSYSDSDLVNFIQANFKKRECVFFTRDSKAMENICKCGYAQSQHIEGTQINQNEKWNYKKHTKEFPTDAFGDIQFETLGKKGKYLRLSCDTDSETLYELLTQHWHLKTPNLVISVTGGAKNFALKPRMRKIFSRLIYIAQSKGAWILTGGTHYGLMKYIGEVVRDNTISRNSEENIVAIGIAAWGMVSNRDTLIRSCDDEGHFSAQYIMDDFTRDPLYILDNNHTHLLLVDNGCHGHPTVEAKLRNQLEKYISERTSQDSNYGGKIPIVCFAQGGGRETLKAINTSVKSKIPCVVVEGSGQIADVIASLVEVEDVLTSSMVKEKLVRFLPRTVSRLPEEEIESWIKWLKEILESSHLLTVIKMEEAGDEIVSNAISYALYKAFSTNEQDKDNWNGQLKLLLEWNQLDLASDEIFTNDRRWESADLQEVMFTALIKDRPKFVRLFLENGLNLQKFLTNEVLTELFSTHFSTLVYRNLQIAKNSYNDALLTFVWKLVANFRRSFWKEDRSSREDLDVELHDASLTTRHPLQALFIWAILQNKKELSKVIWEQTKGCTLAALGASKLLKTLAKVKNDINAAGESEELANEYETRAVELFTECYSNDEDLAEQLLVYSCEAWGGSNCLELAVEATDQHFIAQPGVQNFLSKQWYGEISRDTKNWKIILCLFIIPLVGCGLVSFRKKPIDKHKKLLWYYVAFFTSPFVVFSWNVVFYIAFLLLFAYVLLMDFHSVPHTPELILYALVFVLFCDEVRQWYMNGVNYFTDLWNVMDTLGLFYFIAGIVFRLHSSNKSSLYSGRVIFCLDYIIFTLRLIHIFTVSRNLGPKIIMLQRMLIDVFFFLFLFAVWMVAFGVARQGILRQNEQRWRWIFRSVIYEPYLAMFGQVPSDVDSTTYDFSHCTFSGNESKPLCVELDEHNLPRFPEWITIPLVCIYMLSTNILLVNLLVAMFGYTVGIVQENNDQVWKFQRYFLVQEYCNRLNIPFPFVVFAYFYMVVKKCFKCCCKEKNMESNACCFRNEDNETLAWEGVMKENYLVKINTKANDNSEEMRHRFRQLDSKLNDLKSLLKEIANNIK

[3] = biological target: T2, Transient receptor potential cation channel subfamily A member 1 (Homo sapiens, UniProt O75762); assay: Agonist activity at TRPA1 isolated from human W138 cells expressed in HEK T-REx cells assessed as intracellular Ca2+ influx at 10 to 100 uM by Fluo-4 AM staining-based fluorescence analysis; type: cell-based
T2 sequence (O75762 whole entry): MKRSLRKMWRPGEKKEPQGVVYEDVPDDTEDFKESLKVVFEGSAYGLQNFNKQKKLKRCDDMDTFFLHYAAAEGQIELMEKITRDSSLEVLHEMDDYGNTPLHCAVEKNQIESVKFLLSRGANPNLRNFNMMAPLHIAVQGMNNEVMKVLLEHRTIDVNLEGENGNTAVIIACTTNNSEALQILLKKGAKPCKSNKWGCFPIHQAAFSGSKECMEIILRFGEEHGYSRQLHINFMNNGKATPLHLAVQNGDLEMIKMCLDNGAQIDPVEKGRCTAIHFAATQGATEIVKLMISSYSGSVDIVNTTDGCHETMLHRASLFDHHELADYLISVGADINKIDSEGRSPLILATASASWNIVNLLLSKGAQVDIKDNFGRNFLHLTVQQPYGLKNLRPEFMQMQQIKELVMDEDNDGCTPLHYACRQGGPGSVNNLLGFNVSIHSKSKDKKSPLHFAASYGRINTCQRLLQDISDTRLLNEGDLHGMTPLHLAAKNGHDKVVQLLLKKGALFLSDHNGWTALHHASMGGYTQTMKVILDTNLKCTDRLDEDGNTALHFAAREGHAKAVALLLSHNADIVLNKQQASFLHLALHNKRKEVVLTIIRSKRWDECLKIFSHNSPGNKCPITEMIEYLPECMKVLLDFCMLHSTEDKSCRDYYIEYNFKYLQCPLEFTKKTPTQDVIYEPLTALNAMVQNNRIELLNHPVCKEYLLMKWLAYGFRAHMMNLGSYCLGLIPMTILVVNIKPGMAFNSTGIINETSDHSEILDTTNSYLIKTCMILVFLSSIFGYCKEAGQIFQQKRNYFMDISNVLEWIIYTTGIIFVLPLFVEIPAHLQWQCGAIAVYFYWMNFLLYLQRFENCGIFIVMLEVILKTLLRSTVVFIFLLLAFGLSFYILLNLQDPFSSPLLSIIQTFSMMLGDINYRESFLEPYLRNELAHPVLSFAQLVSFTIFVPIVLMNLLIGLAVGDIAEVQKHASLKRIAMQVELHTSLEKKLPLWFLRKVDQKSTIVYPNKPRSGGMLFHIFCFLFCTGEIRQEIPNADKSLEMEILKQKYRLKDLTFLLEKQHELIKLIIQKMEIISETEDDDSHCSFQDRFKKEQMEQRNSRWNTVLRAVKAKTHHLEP
Method in brief: (§2)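 Tetracycline-induced (1 μg/mL) stable hTRPA1 in HEK T-REx cells, Fluo-4 AM loaded (3 μM, 1 h, 37 °C) in HEPES buffer pH 7.4 with probenecid; Ca2+ read at 37 °C. Compound 0.01−100 μM; HC-030031 30 μM pretreated 3 min. Responses as % of 5 μM ionomycin or of 100 μM AITC; TREx cells without TRPA1 as control; n = 4−8.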

[4] = biological target: T1, Transient receptor potential cation channel subfamily V member 3 (Homo sapiens); assay: Antagonist activity at human TRPV3 expressed in HEK293T cells assessed as menthol-induced intracellular Ca2+ influx at 100 uM by Fluo-4 AM staining-based fluorescence analysis; type: cell-based; settings: HEK-293T; method in brief: as §1
[5] = biological target: Transient receptor potential cation channel subfamily M member 8 (Mus musculus) (UniProt Q8R4D5); assay: (§3) Antagonist at TRPM8 isolated from mouse dorsal root ganglion cells expressed in HEK T-REx cells assessed as inhibition of menthol-induced intracellular Ca2+ influx by fluorescence-based assay; type: cell-based
Method in brief: (§4)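 Tetracycline-induced mTRPM8 in HEK T-REx, Fluo-4 Ca2+ at 37 °C. Antagonists (e.g. 0.01−100 μM, CNA up to 500 μM) preincubated 3 min before 10 μM menthol. IC50 from dose−inhibition curves, data as % of 10 μM menthol; n = 4−12.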

[6] = biological target: Transient receptor potential cation channel subfamily M member 8 (Mus musculus, UniProt Q8R4D5); assay: as §3; type: cell-based; method in brief: as §4
Sequence of Transient receptor potential cation channel subfamily M member 8 (Q8R4D5 whole entry): as the sequence (Q8R4D5 whole entry) above

[7] = biological target: T2, Transient receptor potential cation channel subfamily A member 1; assay: Agonist activity at TRPA1 isolated from human W138 cells expressed in HEK293T cells assessed as intracellular Ca2+ influx at 10 to 100 uM by Fluo-4 AM staining-based fluorescence analysis relative to allylisothiocyanate; type: cell-based; method in brief: as §2
[8] = biological target: Transient receptor potential cation channel subfamily V member 1 (Homo sapiens, UniProt Q8NER1); assay: Antagonist activity at human brain TRPV1 expressed in HEK293T cells assessed as CAP-induced intracellular Ca2+ influx at 100 uM by Fluo-4 AM staining-based fluorescence analysis; type: cell-based; settings: HEK-293T
Sequence of Transient receptor potential cation channel subfamily V member 1 (Q8NER1 whole entry): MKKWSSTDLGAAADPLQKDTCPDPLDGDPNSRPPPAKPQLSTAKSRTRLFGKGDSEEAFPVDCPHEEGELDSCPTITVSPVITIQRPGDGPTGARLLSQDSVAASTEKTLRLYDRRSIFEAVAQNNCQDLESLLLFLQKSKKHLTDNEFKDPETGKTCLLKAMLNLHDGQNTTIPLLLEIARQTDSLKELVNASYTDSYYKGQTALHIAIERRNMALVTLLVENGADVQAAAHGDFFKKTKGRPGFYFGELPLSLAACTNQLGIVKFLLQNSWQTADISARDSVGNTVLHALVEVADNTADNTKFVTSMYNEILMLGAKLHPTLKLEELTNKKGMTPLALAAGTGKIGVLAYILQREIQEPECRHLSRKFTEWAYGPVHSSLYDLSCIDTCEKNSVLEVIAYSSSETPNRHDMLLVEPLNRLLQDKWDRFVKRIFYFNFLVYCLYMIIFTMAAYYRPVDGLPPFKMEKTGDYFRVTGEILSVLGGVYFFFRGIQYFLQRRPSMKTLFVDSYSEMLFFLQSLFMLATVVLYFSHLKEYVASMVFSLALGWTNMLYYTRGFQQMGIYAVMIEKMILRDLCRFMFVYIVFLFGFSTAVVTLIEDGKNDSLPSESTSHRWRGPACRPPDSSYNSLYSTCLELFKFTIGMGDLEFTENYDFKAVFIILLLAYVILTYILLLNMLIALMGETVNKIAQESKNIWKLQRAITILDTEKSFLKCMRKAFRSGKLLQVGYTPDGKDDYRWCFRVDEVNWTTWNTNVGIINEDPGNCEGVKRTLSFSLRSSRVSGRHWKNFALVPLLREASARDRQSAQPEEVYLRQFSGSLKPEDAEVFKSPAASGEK
Method in brief: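 Stable hTRPV1 in HEK293T (G418 selected), Fluo-4 loaded, 37 °C. 100 μM compound alone, or pretreated 3 min before 0.01 μM capsaicin; 10 μM BCTC reference. Data as % of 10 μM capsaicin.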

[9] = biological target: Transient receptor potential cation channel subfamily M member 8 (Mus musculus) (UniProt Q8R4D5); settings: Dorsal root ganglion, HEK T-REx, 100 uM

## CC[C@H]1C[C@@H]2CN3CCc4c([nH]c5ccc(OC)cc45)[C@](C(=O)OC)(C2)[C@H]13 [VOACANGINE]
[1]
  Activity: inactive
[2]
  inhibition: inactive
[3]
  Activity: inactive
[4]
  Activity: inactive
[5]
  inhibition: Dose-dependent effect
[6]
  pIC50: 5.05
[7]
  Activity: 98%
[8]
  Activity: Active
[9]
  inhibition: Active
